Experimental data published in ChEMBL document CHEMBL4325842, “Design, synthesis, and biological evaluation of novel aminopyrimidinylisoindolines as AXL kinase inhibitors” (Bioorg Med Chem Lett, 2018).

What was measured:
[1] = target: Receptor-type tyrosine-protein kinase FLT3 (Homo sapiens, UniProt P36888); assay: Inhibition of human FLT3 using EAIYAAPFAKKK as substrate by [gamma-33P]-ATP assay
[2] = target: Tyrosine-protein kinase Mer (Homo sapiens, UniProt Q12866); assay: Inhibition of human MER using poly[Glu:Tyr] (4:1) as substrate by [gamma-33P]-ATP assay
[3] = target: Homeodomain-interacting protein kinase 1 (Homo sapiens) (UniProt Q86Z02); assay: Inhibition of human HIPK1 at 10 uM using MBP as substrate by [gamma-33P]-ATP assay relative to control
Summary of the method: (§1)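 Commercial kinase panel screen at a single concentration of 10 μM. % inhibition was calculated as 100 minus % activity.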

[4] = target: Death-associated protein kinase 1 (Homo sapiens) (UniProt P53355); assay: Inhibition of human DAPK1 at 10 uM using KKLNRTLSFAEPG as substrate by [gamma-33P]-ATP assay relative to control; summary of the method: as §1
[5] = target: T1, Tyrosine-protein kinase receptor UFO (Homo sapiens, UniProt P30530); assay: Inhibition of human AXL using EAIYAAPFAKKK as substrate by [gamma-33P]-ATP assay
T1 sequence (P30530 whole entry): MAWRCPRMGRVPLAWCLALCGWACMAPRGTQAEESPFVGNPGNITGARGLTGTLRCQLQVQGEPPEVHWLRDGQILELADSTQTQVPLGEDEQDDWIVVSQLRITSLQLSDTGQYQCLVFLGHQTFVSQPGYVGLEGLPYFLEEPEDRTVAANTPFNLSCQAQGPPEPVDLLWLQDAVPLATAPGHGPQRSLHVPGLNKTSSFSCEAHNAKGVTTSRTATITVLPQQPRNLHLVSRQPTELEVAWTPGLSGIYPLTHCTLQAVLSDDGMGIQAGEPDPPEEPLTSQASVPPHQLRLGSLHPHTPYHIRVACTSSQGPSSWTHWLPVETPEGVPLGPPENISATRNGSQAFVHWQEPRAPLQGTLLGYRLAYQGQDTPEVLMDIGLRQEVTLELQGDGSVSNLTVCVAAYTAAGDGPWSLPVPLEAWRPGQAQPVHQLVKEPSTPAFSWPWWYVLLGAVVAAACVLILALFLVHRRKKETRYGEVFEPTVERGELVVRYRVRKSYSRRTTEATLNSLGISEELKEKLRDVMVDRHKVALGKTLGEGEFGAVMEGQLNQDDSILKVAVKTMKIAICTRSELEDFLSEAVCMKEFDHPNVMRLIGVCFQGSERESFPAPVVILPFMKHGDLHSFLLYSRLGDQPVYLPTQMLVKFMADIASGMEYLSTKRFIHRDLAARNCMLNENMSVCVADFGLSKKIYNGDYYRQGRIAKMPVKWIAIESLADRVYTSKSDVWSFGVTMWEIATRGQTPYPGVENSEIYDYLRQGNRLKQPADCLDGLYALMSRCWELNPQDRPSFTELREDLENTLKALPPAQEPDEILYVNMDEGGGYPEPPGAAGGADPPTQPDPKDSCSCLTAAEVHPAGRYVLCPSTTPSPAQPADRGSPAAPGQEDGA

[6] = target: Tyrosine-protein kinase SYK (Homo sapiens, UniProt P43405); assay: Inhibition of human SYK at 10 uM using poly[Glu:Tyr] (4:1) as substrate by [gamma-33P]-ATP assay relative to control
Summary of the method: (§2)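 Kinase-panel profiling (50 oncogenic kinases) run by an outside contract service. The test compound was tested at a single concentration of 10 μM. Percent inhibition was calculated as 100 minus % remaining activity.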

MDA-MB-231 = assay: Antiproliferative activity against human MDA-MB-231 cells after 2 days by spectrophotometric analysis; type: functional; conditions: MDA-MB-231, 48 h
[7] = target: ALK tyrosine kinase receptor (Homo sapiens) (UniProt Q9UM73); assay: Inhibition of human ALK at 10 uM using poly[Glu:Tyr] (4:1) as substrate by [gamma-33P]-ATP assay relative to control; summary of the method: as §1
[8] = target: Hepatocyte growth factor receptor (Homo sapiens) (UniProt P08581); assay: Inhibition of human c-MET at 10 uM using KKKSPGEYVNIEFG as substrate by [gamma-33P]-ATP assay relative to control; summary of the method: as §2
[9] = target: Serine/threonine-protein kinase PAK 4 (Homo sapiens) (UniProt O96013); assay: Inhibition of human PAK4 at 10 uM using RRRLSFAEPG as substrate by [gamma-33P]-ATP assay relative to control; summary of the method: as §2
[10] = target: Activated CDC42 kinase 1 (Homo sapiens) (UniProt Q07912); assay: Inhibition of human ACK1 at 10 uM using EAIYAAPFAKKK as substrate by [gamma-33P]-ATP assay relative to control; summary of the method: as §1
[11] = target: Ephrin type-A receptor 1 (Homo sapiens) (UniProt P21709); assay: Inhibition of human EPHA1 at 10 uM using poly[Glu:Tyr] (4:1) as substrate by [gamma-33P]-ATP assay relative to control; summary of the method: as §1
[12] = target: Mast/stem cell growth factor receptor Kit (Homo sapiens) (UniProt P10721); assay: Inhibition of human c-KIT at 10 uM using poly[Glu:Tyr] (4:1) as substrate by [gamma-33P]-ATP assay relative to control; summary of the method: as §2
[13] = target: Mitogen-activated protein kinase 8 (Homo sapiens) (UniProt P45983); assay: Inhibition of human JNK1 at 10 uM using ATF2 as substrate by [gamma-33P]-ATP assay relative to control; summary of the method: as §1
[14] = target: Tyrosine-protein kinase ABL1 (Homo sapiens) (UniProt P00519); assay: Inhibition of human ABL1 at 10 uM using EAIYAAPFAKKK as substrate by [gamma-33P]-ATP assay relative to control; summary of the method: as §1
[15] = target: Epidermal growth factor receptor (Homo sapiens) (UniProt P00533); assay: Inhibition of human EGFR at 10 uM using poly[Glu:Tyr] (4:1) as substrate by [gamma-33P]-ATP assay relative to control; summary of the method: as §1
HCC78 = assay: Antiproliferative activity against human HCC78 cells after 2 days by spectrophotometric analysis; type: functional; conditions: HCC78, 48 h
[16] = target: Protein kinase C alpha type (Homo sapiens) (UniProt P17252); assay: Inhibition of human PKCalpha at 10 uM using ERMRPRKRQGSVRRRV as substrate by [gamma-33P]-ATP assay relative to control; summary of the method: as §2
A-375 = assay: Antiproliferative activity against human A375 cells after 2 days by spectrophotometric analysis; type: functional; conditions: A-375, 48 h
[17] = target: RAC-alpha serine/threonine-protein kinase (Homo sapiens) (UniProt P31749); assay: Inhibition of human AKT1 at 10 uM using KGSGSGRPRTSSFAEG as substrate by [gamma-33P]-ATP assay relative to control; summary of the method: as §1
[18] = target: Fibroblast growth factor receptor 1 (Homo sapiens) (UniProt P11362); assay: Inhibition of human FGFR1 at 10 uM using KKKSPGEYVNIEFG as substrate by [gamma-33P]-ATP assay relative to control; summary of the method: as §1
HCT-116 = assay: Antiproliferative activity against human HCT116 cells after 2 days by spectrophotometric analysis; type: functional; conditions: HCT-116, 48 h

Sequence of Homeodomain-interacting protein kinase 1 (Homo sapiens) (Q86Z02 whole entry, looked up): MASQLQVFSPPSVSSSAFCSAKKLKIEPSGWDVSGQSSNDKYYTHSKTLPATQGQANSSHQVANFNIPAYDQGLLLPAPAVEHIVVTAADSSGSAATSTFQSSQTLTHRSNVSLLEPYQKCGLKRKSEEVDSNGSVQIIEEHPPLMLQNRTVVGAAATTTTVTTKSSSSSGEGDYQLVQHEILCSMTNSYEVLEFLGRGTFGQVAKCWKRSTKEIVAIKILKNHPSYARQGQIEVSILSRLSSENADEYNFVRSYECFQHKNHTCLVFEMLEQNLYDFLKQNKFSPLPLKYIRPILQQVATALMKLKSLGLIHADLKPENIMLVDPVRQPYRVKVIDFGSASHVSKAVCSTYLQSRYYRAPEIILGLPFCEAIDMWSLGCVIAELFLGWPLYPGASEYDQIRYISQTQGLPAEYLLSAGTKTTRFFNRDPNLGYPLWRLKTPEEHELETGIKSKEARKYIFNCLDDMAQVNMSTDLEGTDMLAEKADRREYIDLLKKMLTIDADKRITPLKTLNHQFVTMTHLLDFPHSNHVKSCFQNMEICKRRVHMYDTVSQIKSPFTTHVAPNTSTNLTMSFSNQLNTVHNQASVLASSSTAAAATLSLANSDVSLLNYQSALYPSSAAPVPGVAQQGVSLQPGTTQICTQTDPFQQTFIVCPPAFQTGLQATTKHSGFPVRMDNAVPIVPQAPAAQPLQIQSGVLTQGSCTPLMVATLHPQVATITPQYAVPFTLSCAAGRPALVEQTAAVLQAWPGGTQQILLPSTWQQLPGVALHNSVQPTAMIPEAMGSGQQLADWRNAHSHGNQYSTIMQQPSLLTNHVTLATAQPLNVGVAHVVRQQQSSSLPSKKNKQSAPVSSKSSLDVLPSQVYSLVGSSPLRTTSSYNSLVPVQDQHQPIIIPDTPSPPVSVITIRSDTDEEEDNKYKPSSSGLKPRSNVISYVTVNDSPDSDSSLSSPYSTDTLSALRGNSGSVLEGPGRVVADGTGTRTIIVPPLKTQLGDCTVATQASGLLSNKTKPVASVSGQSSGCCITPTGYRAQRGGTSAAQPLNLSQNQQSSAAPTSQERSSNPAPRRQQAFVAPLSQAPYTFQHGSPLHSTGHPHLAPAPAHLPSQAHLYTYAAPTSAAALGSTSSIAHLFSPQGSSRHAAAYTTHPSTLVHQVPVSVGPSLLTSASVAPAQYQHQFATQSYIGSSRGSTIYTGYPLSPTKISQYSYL
Sequence of Receptor-type tyrosine-protein kinase FLT3 (P36888 whole entry): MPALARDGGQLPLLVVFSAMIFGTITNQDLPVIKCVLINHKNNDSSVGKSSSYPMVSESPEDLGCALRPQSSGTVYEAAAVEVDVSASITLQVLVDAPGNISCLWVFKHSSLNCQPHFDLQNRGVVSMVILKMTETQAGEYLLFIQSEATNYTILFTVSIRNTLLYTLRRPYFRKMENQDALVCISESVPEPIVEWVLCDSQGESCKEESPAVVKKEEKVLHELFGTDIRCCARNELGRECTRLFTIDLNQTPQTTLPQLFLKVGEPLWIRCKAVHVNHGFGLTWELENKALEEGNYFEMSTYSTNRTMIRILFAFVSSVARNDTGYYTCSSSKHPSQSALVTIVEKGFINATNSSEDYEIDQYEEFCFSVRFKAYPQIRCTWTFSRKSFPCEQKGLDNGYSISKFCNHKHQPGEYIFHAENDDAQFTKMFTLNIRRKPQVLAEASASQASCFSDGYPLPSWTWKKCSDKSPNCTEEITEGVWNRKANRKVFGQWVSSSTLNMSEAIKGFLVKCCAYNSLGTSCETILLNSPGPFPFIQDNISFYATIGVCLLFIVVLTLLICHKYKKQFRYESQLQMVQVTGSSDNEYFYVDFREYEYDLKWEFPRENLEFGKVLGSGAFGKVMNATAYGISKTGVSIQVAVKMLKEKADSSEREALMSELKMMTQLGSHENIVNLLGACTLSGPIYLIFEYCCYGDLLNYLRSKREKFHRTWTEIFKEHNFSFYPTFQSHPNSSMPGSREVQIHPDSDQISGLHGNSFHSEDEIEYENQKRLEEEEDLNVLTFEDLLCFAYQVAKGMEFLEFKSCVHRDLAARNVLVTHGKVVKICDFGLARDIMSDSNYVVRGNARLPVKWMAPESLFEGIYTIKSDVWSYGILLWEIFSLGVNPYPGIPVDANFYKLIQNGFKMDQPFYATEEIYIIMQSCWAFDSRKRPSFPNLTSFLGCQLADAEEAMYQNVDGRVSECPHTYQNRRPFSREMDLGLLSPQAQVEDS
Sequence of Hepatocyte growth factor receptor (Homo sapiens) (P08581 whole entry): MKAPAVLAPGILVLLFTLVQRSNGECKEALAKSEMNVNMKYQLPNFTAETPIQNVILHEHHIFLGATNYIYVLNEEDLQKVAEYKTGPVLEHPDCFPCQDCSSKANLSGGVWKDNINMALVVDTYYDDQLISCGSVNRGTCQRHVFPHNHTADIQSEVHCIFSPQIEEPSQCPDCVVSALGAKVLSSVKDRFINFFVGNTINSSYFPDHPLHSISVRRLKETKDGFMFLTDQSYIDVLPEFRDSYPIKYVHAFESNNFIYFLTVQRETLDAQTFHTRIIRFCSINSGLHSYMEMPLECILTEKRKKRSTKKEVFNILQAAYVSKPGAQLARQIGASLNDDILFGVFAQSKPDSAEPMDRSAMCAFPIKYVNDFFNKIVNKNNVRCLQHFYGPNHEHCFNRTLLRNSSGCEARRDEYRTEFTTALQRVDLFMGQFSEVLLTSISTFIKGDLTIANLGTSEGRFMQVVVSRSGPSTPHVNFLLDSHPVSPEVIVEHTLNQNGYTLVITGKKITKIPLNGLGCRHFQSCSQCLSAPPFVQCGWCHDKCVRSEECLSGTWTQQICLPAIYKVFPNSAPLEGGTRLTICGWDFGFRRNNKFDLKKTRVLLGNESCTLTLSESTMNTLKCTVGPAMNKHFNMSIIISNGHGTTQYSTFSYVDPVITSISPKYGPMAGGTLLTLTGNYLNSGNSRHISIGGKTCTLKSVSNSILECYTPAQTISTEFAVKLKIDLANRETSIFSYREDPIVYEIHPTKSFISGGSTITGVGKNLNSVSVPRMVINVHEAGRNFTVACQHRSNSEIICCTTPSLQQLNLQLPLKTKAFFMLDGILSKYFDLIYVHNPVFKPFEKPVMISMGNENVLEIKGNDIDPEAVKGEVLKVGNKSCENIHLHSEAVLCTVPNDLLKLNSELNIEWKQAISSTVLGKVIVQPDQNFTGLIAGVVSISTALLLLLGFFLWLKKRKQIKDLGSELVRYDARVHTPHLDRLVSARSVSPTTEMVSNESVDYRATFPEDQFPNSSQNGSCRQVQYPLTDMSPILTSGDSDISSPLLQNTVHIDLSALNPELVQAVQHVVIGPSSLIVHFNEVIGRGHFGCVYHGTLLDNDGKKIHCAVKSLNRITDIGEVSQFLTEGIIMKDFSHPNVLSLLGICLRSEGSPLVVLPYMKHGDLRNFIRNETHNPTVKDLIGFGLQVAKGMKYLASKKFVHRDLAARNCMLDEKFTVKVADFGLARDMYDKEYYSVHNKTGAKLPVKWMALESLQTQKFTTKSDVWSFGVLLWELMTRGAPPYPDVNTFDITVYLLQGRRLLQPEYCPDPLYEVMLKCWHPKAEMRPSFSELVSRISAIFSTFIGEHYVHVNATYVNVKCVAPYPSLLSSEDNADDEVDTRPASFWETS
Sequence of Mast/stem cell growth factor receptor Kit (Homo sapiens) (P10721 whole entry): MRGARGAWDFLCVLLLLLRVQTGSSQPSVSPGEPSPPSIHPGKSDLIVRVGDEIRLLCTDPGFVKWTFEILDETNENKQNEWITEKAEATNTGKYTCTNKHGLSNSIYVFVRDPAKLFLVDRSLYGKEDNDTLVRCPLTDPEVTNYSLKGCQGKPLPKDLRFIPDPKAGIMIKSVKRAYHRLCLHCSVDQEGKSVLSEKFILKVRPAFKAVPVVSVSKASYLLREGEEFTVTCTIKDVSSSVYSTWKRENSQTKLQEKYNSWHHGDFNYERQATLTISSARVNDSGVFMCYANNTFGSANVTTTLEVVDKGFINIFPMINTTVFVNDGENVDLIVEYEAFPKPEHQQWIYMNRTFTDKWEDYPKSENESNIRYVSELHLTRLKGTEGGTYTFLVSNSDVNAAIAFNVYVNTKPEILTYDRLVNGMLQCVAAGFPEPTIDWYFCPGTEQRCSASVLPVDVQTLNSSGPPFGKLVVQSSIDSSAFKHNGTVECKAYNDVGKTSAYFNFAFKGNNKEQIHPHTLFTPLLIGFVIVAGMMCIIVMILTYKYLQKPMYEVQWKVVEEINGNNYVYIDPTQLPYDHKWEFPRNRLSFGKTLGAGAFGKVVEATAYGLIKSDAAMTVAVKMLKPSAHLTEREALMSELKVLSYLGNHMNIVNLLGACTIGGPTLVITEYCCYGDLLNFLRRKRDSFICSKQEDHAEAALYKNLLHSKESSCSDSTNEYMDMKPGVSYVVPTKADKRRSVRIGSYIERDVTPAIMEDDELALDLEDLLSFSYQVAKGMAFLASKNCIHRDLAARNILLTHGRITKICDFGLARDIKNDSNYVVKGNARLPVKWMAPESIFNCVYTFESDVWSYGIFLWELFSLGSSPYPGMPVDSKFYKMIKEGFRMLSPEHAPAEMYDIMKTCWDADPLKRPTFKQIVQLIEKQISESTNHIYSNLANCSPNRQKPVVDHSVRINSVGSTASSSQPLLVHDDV
Sequence of RAC-alpha serine/threonine-protein kinase (Homo sapiens) (P31749 whole entry): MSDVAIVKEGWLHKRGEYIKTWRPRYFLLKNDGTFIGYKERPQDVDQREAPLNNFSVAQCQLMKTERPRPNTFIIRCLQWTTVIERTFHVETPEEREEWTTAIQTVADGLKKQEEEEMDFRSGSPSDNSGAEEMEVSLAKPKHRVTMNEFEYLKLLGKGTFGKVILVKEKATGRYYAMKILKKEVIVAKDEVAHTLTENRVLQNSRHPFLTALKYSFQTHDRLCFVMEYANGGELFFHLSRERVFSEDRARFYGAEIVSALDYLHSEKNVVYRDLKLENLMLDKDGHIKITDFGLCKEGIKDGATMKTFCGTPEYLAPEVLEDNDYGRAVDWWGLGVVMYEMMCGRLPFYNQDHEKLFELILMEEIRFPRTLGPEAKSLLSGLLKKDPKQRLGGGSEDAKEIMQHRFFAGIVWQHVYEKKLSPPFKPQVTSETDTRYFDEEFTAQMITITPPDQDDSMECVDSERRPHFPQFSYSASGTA

IC50 [1]: 0.0046 µM | IC50 [2]: 0.025 µM | inhibition [3]: 83.8% | IC50 [5]: < 0.0005 µM | inhibition [6]: 95.3% | GI50 (MDA-MB-231): 0.5 µM | inhibition [7]: 71.3% | inhibition [8]: 17.9% | inhibition [9]: 16.2% | inhibition [10]: 91.1% | inhibition [11]: 13.1% | inhibition [12]: 17.8% | inhibition [13]: 45.1% | inhibition [14]: 63.1% | inhibition [15]: 2% | GI50 (HCC78): 5.2 µM | inhibition [16]: 19.3% | GI50 (A-375): 1 µM | inhibition [17]: -3.6% | inhibition [18]: 26% | GI50 (HCT-116): 0.42 µM
Structure (SMILES): CC(=O)N1CCN(c2ccc(Nc3ncc(C(F)(F)F)c(N4Cc5cccc(N(C)S(C)(=O)=O)c5C4)n3)cc2)CC1
inhibition [4]: 42.2%
